# MT1-MMP act inh = MT1-MMP (human) activation inhibition; P50281; HT1080 RFP-PRO-GFP cells, GFP/RFP ratio fluorescence, overnight; percent of plate control window, DMSO zero; GFP/RFP ratio change, % at 20 µM; actives 0.061% (n = 360,000); AID 651647;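 active = GFP/RFP ratio change of at least 30% with cell ATP level not reduced by more than half and red fluorescence within 50% of control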
#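 Material: RFP-PRO-GFP reporter HT1080 cells. Dosing: single-point 20 µM compound, 1% DMSO. Controls: DMSO and RFP-L50D-GFP cell wells. Timing: cells overnight before dosing, compound overnight, 37 °C, 5% CO2. Measure: GFP/RFP fluorescence ratio.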
# ADAM10 inh = ADAM10 inhibition, QFRET primary screen; recombinant ADAM10, EDANS/DABCYL FRET peptide cleavage, 3 h; inhibition, % at 7 µM; actives 0.62% (n = 370,000); AID 720582;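 active = inhibition above a per-campaign cutoff equal to the mean of compounds falling between control-based bounds plus 3 SD, cut at about 20% in these data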
# ADAM17 inh = inhibits human ADAM17; P78536; recombinant ADAM17, EDANS/DABCYL FRET peptide cleavage; inhibition, % at 6.95 µM; actives 0.83% (n = 370,000);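 active = inhibition above the mean of compounds lying between control limits plus 3 SD, set per campaign, cut at about 8.5% in these data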
# Target sequence (P78536 215-824 limits assumed): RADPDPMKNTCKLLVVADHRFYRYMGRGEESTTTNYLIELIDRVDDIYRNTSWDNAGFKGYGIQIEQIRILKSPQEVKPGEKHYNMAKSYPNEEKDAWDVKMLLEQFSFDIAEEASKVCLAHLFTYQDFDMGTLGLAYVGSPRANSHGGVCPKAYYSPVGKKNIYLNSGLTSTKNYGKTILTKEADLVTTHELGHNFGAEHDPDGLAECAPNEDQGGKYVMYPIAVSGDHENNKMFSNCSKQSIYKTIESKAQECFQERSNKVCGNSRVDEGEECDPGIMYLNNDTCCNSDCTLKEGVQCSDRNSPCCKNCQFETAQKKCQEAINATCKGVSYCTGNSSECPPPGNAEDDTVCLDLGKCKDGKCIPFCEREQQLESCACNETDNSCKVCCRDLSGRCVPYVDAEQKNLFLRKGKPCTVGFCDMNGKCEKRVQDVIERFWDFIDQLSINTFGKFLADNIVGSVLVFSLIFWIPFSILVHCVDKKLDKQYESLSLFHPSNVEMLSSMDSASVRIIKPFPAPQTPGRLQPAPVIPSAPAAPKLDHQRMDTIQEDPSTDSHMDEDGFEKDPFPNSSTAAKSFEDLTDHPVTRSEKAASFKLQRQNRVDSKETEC
# Tn7 DDE FP = inhibitors of Tn7 peptide binding to human fibrin DD(E); inhibition, % at 8.3 µM; actives 0.13% (n = 370,000); P02675; FP displacement of FITC-Tn7 peptide from fibrin DD(E); 0% = median of compound wells per plate; AID 720508;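 active = inhibition above the mean of compounds falling within the control limits plus 3 SD of them, cut at about 14% in these data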
#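 system = human fibrin DD(E) protein | quantity = DD(E) 2 µM final | medium = Tris/NaCl/CaCl2 buffer, pH 7.8 | also added = labelled Tn7 tracer, 0.1 µM | compound dosing = single point at 8.3 µM | timing = compound with protein 10 min, then 3 h after probe, room temperature | signal = FP measurement | benchmarks = Aha-Tn7 high control | repeats = one replicate per compound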
# DDE Tn6 FP inh = DD(E)-Tn6 binding inhibition, primary FP screen. P02675. Fibrin DD(E) TRITC-Tn6 fluorescence polarization displacement. inhibition, % at 8.3 µM. actives 0.21% (n = 370,000). AID 720509;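 active = inhibition above a per-campaign cutoff: mean of compounds within control limits plus 3 SD, cut at about 15% in these data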
# ADAM10 counter = counter-screen for ADAM17 exosite inhibitors: inhibitors of human ADAM10; shares compounds with ADAM17 inh; recombinant ADAM10, EDANS/DABCYL FRET peptide cleavage, 3 h; inhibition, % at 6.95 µM; actives 47% (n = 2,900);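 active = mean inhibition over the triplicate runs exceeds the activity threshold set in the earlier primary screen, cut at about 20% in these data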
# ADAM17 confirm = confirmation of inhibitors of human ADAM17; recombinant ADAM17, EDANS/DABCYL QFRET peptide cleavage; actives 65% (n = 2,900); inhibition, % at 6.95 µM; AID 743257; shares compounds with ADAM17 inh;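 active = mean inhibition across replicates above the hit cutoff set in the primary screen, cut at about 8.5% in these data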
# A number is an active result; 0 = inactive; - = no result shown. Sampled rows, rich in hits. Any-hit rate of the full collection: about 1.6%.
SMILES,MT1-MMP act inh,ADAM10 inh,ADAM17 inh,Tn7 DDE FP,DDE Tn6 FP inh,ADAM10 counter,ADAM17 confirm
CC1Sc2ccc(S(=O)(=O)CCC(=O)Nc3ccccc3Cl)cc2NC1=O (configuration not stated),0,0,9.3,0,0,0,0
Cn1c(CSCc2ccc(Cl)cc2Cl)n[nH]c1=S,0,0,0,0,0,-,-
C[C@@H]1CCCCO[C@H](CN(C)S(=O)(=O)c2cccs2)[C@H](C)CN([C@@H](C)CO)C(=O)c2cc(NC(=O)NC3CCCCC3)ccc2O1,0,0,11,0,0,28,16
COCCCN1C(=O)[C@H](CC(=O)N2CCSCC2)[C@]2(C(=O)OC)CCCCC=C12,-,0,0,0,0,-,-
COc1ccc(S(=O)(=O)N(C)C[C@H]2Oc3ccc(NS(=O)(=O)c4ccccc4)cc3C(=O)N([C@H](C)CO)C[C@@H]2C)cc1,0,0,0,0,0,-,-
COc1ccc2cc(-c3cn(C(=O)N(c4ccccc4)c4ccccc4)nn3)ccc2c1,-,0,0,0,0,-,-
CC(C)(C)OC(=O)NCCOC(=O)c1[nH]cnc1C(=O)NCc1ccccc1,0,0,11,0,0,0,0
CCOC(=O)N1CCN(C(=O)c2ccc(N(Cc3ccc(Cl)cc3)S(C)(=O)=O)cc2)CC1,0,0,0,0,0,-,-
CC[C@@]12C(=O)N(c3cccc(F)c3)C(=O)N1[C@H](c1ccc(F)cc1)[C@@H]1C(=O)N(C3CCCCC3)C(=O)[C@@H]12,0,-,-,-,-,-,-
C=CCN1C(=O)[C@@H](CC(=O)N2CCCC2)[C@]2(C(=O)OC)CCCCC=C12,-,0,0,0,0,-,-
Cc1[nH]c2ccccc2c1/C=N/Nc1ccc([N+](=O)[O-])cc1,0,0,10,0,0,0,0
COc1ccc(CC(=O)NC(=S)Nc2ccc(S(=O)(=O)NC(C)(C)C)cc2)cc1,0,0,9.9,0,0,32,15
COc1ccc(CCNc2oc(COc3ccccc3)nc2C#N)cc1,0,0,0,0,0,-,-
Cc1ccc(S(=O)(=O)Nc2ccc(N3CCCCC3)cc2)cc1,0,0,0,0,0,-,-
C=CCCC1CN(CC=C)S(=O)(=O)c2c(F)cccc2O1 (configuration not stated),-,0,0,0,0,-,-
O=C(SCC(O)C(O)CS)c1cccs1 (configuration not stated),0,0,43,0,0,31,64
CCOC(=O)[C@@H]1CSCCS(=O)(=O)N1C(=O)[C@H](C)NC(=O)OC(C)(C)C,-,0,0,0,0,-,-
CCCCCCCCNS(=O)(=O)CC1NCc2cc(OC)ccc21 (configuration not stated),-,0,0,0,0,-,-
COC(=O)C1=C(C)N(C)C(=NCc2cc(OC)c(OC)c(OC)c2)NC1c1cccc(F)c1 (configuration not stated),-,0,0,0,0,-,-
C[C@H](O)[C@@H]1CN2CCc3c([nH]c4cccc(-c5ccccc5)c34)[C@@H]2C[C@@H]1N(C)C(=O)c1ccco1,-,0,0,0,0,-,-
Cn1nc(-c2ccccc2)c(CSc2ccccc2)c1Cl,0,0,9.3,0,0,0,9.3
CN(Cc1ccccc1)C(=O)CN1C(=O)NC2(CCCCCCC2)C1=O,0,0,8.8,0,0,0,0
Cc1ccc(S(=O)(=O)NCCC(c2ccc(F)cc2)c2ccco2)cc1 (configuration not stated),0,0,9.7,0,0,21,12
COc1cccc(C(=O)Nc2ccc(Oc3nnc(-c4ccccc4)c4ccccc34)cc2)c1,-,0,0,0,0,-,-
CCOC(=O)N(C)C[C@H]1OCc2cn(nn2)CCCC(=O)N([C@@H](C)CO)C[C@@H]1C,-,0,0,0,0,-,-
SMILES,MT1-MMP act inh,ADAM10 inh,ADAM17 inh,Tn7 DDE FP,DDE Tn6 FP inh,ADAM10 counter,ADAM17 confirm
CS/C(=C\[N+](=O)[O-])Nc1ccccc1,0,0,0,0,0,-,-
Cc1noc(C)c1S(=O)(=O)N(C)C[C@@H]1OCc2cn(nn2)CCCC(=O)N([C@H](C)CO)C[C@H]1C,-,0,0,0,0,-,-
COc1ccc(Cl)cc1NC(=O)CN(C)C(=O)CSc1ccc2c(c1)OCCO2,0,0,8.9,0,0,25,15
Cc1ccc(Cn2cc(CN3CC=CS3(=O)=O)nn2)cc1,-,0,0,0,0,-,-
COc1ccc(S(=O)(=O)Nc2ccc3c(c2)CC(=O)N([C@@H](C)CO)C[C@@H](C)[C@@H](CN(C)Cc2ccccc2)O3)cc1,0,0,11,0,0,0,0
COC(=O)[C@]12C[C@H](CC(=O)NCc3cccc4ccccc34)C(=O)N(CCc3ccc(OC)c(OC)c3)C1=C[C@H](COCc1ccccc1)O[C@@H]2C,-,0,0,0,0,-,-
COc1ccccc1CNC(=O)COc1cc(O)c2c(c1)OC(C)(C)CC2=O,0,0,0,0,0,-,-
Cc1cc(Cl)ccc1OCCCC(=O)N1CCN(S(=O)(=O)c2ccccc2)CC1,0,0,9.9,0,0,30,16
COc1ccc(-c2ccc(CN3C(C(C)C)C(=O)N(Cc4cn(Cc5ccco5)nn4)CCS3(=O)=O)cc2)cc1OC (configuration not stated),0,0,10,0,0,0,14
CC(C)(C)OC(=O)CNC(=O)c1[nH]cnc1C(=O)Nc1ccc(CNC(=O)OC(C)(C)C)cc1,0,0,12,0,0,30,16
O=[N+]([O-])c1ccccc1C1Nc2cccc3cccc(c23)N1,0,0,0,0,0,-,-
Nc1ncnc2c1ncn2[C@@H]1O[C@H](CNCc2ccc(-c3cc(C(F)(F)F)ccc3Cl)o2)[C@@H](O)[C@H]1O,0,0,10,0,0,0,0
COc1ccc(C(=O)c2c[nH]c3ccccc23)cc1,0,0,11,0,0,0,0
COc1ccc(Nc2sc(C(=O)c3ccc(Cl)cc3)c(N)c2C(=O)Nc2ccccc2OC)cc1,0,0,0,0,0,-,-
Cc1cc(C)c(NC(=O)COC(=O)CSc2ccc(Br)cc2C)c(C)c1,0,0,0,0,0,-,-
C=CCNC(=S)NNC(=O)CSc1nc2ccccc2s1,0,0,11,0,0,0,0
OC(CSc1nnnn1-c1ccccc1)Cn1c2ccccc2c2ccccc21 (configuration not stated),0,0,11,0,0,0,10
CCc1ccc(N2CC(C)Cn3c2nc2c3c(=O)n(CCN3CCOCC3)c(=O)n2C)cc1 (configuration not stated),0,0,9.1,0,0,0,0
CCN(CC)C(=O)CC[C@H]1CC[C@]2(CCCN(C(=O)C3CCCC3)C2)O1,-,0,0,0,0,-,-
